Experimental data from paper PMC9722229 (European journal of pharmacology, 2019).
Like-named read-outs stand apart in the source and are kept apart here.

Key:
hERG channel = hERG channel (Homo sapiens, UniProt Q12809)
5HT5a = 5HT5a (Homo sapiens, UniProt P47898); assay: NIMH PDSP receptor binding assay; conditions: read-out: % Inhibition of Binding at 10 μM D-578
V1B = V1B (Homo sapiens, UniProt P47901); assay: NIMH PDSP receptor binding assay; conditions: read-out: % Inhibition of Binding at 10 μM D-578
Alpha2A = Alpha2A (Homo sapiens, UniProt P08913); assay: NIMH PDSP receptor binding assay; conditions: read-out: % Inhibition of Binding at 10 μM D-578
cloned human DAT = cloned human DAT (Homo sapiens, UniProt Q01959); assay: Inhibition of [3H]DA uptake in HEK 293 cells expressing cloned human transporter; type: cell-based
D5 = D5 (Homo sapiens, UniProt P21918); assay: NIMH PDSP receptor binding assay; conditions: read-out: % Inhibition of Binding at 10 μM D-578
M5 = M5 (Homo sapiens, UniProt P08912); assay: biochemical; type: binding
5HT6 = 5HT6 (Homo sapiens, UniProt P50406); assay: NIMH PDSP receptor binding assay; conditions: read-out: % Inhibition of Binding at 10 μM D-578
Alpha1B = Alpha1B (Homo sapiens, UniProt P35368); assay: NIMH PDSP receptor binding assay; conditions: read-out: % Inhibition of Binding at 10 μM D-578
Alpha2B = Alpha2B (Homo sapiens, UniProt P18089); assay: NIMH PDSP receptor binding assay; conditions: read-out: % Inhibition of Binding at 10 μM D-578
5HT2b = 5HT2b (Homo sapiens, UniProt P41595); assay: NIMH PDSP receptor binding assay
5HT2b, sequence (P41595 whole entry): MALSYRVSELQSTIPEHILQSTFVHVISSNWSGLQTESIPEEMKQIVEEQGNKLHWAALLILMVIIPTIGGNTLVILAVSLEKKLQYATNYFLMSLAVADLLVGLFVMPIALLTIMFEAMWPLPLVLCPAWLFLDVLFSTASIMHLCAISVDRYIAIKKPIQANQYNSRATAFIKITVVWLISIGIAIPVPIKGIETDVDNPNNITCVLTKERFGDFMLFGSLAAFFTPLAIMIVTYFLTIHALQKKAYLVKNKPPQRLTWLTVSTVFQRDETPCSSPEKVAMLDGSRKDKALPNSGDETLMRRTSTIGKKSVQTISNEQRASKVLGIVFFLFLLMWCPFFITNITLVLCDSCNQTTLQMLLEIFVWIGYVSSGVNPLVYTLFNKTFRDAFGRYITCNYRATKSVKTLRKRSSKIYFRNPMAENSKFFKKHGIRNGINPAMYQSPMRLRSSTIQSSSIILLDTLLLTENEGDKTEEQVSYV

cloned human NET = cloned human NET (Homo sapiens, UniProt P23975); assay: cell-based; type: cell-based
Beta3 = Beta3 (Homo sapiens, UniProt P13945); assay: NIMH PDSP receptor binding assay
Beta3, sequence (P13945 whole entry): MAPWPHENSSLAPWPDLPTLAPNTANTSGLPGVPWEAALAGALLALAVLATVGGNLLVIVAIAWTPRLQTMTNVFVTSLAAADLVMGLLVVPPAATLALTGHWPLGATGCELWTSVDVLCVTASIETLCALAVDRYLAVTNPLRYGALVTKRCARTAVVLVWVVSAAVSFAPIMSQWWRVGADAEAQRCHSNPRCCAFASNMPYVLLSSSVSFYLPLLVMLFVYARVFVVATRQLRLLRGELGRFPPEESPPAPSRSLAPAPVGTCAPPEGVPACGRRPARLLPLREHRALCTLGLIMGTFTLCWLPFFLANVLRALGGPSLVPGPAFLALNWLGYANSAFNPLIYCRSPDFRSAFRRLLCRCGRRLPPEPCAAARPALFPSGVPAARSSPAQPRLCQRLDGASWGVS

cloned human SERT = cloned human SERT (Homo sapiens, UniProt P31645); type: cell-based
D3 = D3 (Homo sapiens, UniProt P35462); assay: NIMH PDSP receptor binding assay
D3, sequence (P35462 whole entry): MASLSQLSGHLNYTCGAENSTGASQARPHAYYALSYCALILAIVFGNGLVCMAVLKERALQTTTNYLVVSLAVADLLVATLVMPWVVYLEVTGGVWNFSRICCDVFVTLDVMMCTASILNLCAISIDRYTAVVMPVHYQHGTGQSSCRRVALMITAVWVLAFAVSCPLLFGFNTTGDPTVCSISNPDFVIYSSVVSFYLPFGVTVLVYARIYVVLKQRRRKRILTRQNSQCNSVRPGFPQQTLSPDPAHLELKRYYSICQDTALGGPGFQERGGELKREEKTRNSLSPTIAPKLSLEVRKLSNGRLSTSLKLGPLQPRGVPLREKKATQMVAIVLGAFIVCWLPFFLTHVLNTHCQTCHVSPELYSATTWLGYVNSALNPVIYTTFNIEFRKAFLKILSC

5HT2c = 5HT2c (Homo sapiens, UniProt P28335); assay: NIMH PDSP receptor binding assay
5HT2c, sequence (P28335 33-458): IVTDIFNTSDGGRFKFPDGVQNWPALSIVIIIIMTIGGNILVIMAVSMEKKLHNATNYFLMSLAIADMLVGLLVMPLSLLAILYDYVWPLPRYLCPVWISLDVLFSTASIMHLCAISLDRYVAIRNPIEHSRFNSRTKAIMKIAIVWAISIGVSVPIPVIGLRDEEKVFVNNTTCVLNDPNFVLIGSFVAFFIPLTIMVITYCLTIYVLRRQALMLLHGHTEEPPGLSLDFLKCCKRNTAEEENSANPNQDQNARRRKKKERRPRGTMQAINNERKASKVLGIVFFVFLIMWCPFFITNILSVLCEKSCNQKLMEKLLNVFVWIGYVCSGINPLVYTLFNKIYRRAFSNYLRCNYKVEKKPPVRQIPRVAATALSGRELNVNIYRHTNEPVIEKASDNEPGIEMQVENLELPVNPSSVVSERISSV

5HT1d = 5HT1d (Homo sapiens, UniProt P28221); assay: NIMH PDSP receptor binding assay
5HT1d, sequence (P28221 whole entry): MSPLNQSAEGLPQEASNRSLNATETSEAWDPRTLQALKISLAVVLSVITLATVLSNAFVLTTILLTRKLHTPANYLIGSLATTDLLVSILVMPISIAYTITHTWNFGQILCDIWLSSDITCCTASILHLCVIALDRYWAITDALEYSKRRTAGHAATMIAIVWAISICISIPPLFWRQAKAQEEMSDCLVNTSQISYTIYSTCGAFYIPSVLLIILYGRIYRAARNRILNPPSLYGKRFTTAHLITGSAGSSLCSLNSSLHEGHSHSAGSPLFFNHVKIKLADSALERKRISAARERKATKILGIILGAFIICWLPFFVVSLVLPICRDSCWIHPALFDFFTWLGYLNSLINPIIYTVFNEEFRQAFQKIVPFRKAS

D4 = D4 (Homo sapiens, UniProt P21917); assay: NIMH PDSP receptor binding assay; conditions: read-out: % Inhibition of Binding at 10 μM D-578
locomotor activity = assay: Locomotor activity test; type: in vivo, rat; conditions: 25 mg/kg oral, rats, up to 120 min
Method in brief: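 Sprague-Dawley rats were acclimated for 1 h in automated activity chambers, then dosed by oral gavage with test compound (25 mg/kg) or vehicle. Distance travelled was recorded for 2 h after dosing, matching the forced-swim timing. n = 4-7 rats/group.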

H1 = H1 (Homo sapiens, UniProt P35367); assay: NIMH PDSP receptor binding assay; conditions: read-out: % Inhibition of Binding at 10 μM D-578
Alpha2C = Alpha2C (Homo sapiens, UniProt P18825); assay: NIMH PDSP receptor binding assay
V1A = V1A (Homo sapiens, UniProt P37288); assay: NIMH PDSP receptor binding assay; conditions: read-out: % Inhibition of Binding at 10 μM D-578
Beta1 = Beta1 (Homo sapiens, UniProt P08588); assay: NIMH PDSP receptor binding assay; conditions: read-out: % Inhibition of Binding at 10 μM D-578
H2 = H2 (Homo sapiens, UniProt P25021); assay: NIMH PDSP receptor binding assay
Oxytocin = Oxytocin (Homo sapiens, UniProt P30559); assay: NIMH PDSP receptor binding assay
Oxytocin, sequence (P30559 whole entry): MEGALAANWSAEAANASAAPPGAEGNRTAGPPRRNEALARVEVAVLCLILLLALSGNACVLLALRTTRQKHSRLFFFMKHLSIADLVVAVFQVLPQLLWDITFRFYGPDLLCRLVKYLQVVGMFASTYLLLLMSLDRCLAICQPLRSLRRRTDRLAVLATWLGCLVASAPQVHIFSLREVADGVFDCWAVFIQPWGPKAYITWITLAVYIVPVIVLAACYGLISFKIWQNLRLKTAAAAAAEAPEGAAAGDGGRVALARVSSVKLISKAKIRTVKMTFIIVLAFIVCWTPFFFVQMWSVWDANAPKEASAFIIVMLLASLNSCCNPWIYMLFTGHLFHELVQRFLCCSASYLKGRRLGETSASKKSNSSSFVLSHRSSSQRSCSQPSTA

5HT1a = 5HT1a (Homo sapiens, UniProt P08908); assay: NIMH PDSP receptor binding assay; conditions: read-out: % Inhibition of Binding at 10 μM D-578
H3 = H3 (Homo sapiens, UniProt Q9Y5N1); assay: NIMH PDSP receptor binding assay; conditions: read-out: % Inhibition of Binding at 10 μM D-578
[1] = Oral absorption and brain penetration; type: in vivo; conditions: unpublished data
5HT2a = 5HT2a (Homo sapiens, UniProt P28223); assay: NIMH PDSP receptor binding assay
mGlur5 = mGlur5 (Rattus norvegicus, UniProt P31424); assay: NIMH PDSP receptor binding assay; conditions: read-out: % Inhibition of Binding at 10 μM D-578
κ-opioid = κ-opioid (Homo sapiens, UniProt P41145); assay: NIMH PDSP receptor binding assay
κ-opioid, sequence (P41145 whole entry): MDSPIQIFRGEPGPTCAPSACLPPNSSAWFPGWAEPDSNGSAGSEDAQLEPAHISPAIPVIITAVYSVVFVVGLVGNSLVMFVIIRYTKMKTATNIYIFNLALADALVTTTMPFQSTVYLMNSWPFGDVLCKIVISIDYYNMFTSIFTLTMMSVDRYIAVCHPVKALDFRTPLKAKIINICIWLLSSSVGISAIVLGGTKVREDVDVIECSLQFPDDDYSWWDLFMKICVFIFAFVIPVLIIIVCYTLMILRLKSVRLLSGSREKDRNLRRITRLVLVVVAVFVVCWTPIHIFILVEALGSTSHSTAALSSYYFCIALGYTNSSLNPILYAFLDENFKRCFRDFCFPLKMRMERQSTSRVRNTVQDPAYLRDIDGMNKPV

δ-opioid = δ-opioid (Homo sapiens, UniProt P41143); assay: NIMH PDSP receptor binding assay; conditions: read-out: % Inhibition of Binding at 10 μM D-578
V2 = V2 (Homo sapiens, UniProt P30518); assay: NIMH PDSP receptor binding assay; conditions: read-out: % Inhibition of Binding at 10 μM D-578
[2] = tested on: conditioned fear behavior; assay: Single prolonged stress; type: in vivo, rat; conditions: SPS rats, D-578 10 mg/kg, paroxetine 5 mg/kg; for Freezing behavior during the extinction retention session (SPS-induced deficit) / Freezing behavior during the extinction session (SPS-induced deficit): i.p. 90 min prior to each session; for Shock reactivity during acquisition compared to the control group: i.p., five 1 mA shocks
GABA A = assay: NIMH PDSP receptor binding assay; conditions: [3H]Muscimol, mean of 4 determinations
5HT1b = 5HT1b (Homo sapiens, UniProt P28222); assay: NIMH PDSP receptor binding assay; conditions: read-out: % Inhibition of Binding at 10 μM D-578
M3 = M3 (Homo sapiens, UniProt P20309); assay: biochemical; conditions: read-out: % Inhibition of Binding at 10 μM D-578
Alpha1D = Alpha1D (Homo sapiens, UniProt P25100); assay: NIMH PDSP receptor binding assay; conditions: read-out: % Inhibition of Binding at 10 μM D-578
DAT = DAT (Rattus norvegicus, UniProt P23977); assay: Inhibition of [3H]DA uptake in rat striatum synaptosomes; type: biochemical
D2 = D2 (Homo sapiens, UniProt P14416); assay: NIMH PDSP receptor binding assay
Alpha1A = Alpha1A (Homo sapiens, UniProt P35348); assay: NIMH PDSP receptor binding assay; conditions: read-out: % Inhibition of Binding at 10 μM D-578
μ-Opioid = μ-Opioid (Homo sapiens, UniProt P35372); assay: NIMH PDSP receptor binding assay; conditions: read-out: % Inhibition of Binding at 10 μM D-578
SERT = SERT (Rattus norvegicus, UniProt P31652); assay: Inhibition of [3H]5-HT uptake in rat cerebral cortex synaptosomes; type: biochemical
M4 = M4 (Homo sapiens, UniProt P08173); assay: biochemical; type: binding
M4, sequence (P08173 whole entry): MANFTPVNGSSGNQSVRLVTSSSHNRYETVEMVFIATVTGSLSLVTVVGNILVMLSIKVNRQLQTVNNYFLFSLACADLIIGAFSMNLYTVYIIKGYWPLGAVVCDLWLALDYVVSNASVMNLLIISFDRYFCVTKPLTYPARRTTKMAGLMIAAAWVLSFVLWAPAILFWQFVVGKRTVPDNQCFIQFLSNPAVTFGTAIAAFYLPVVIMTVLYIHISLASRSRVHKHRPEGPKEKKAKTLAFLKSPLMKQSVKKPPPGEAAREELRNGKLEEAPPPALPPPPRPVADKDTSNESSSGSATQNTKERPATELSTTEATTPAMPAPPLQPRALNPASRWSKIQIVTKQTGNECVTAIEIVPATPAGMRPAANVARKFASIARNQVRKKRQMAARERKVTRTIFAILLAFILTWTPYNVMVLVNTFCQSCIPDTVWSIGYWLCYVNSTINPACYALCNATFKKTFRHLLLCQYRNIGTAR

BZP Rat Brain Site = assay: NIMH PDSP receptor binding assay; conditions: 3H-Flunitrazepam, mean of 4 determinations
M1 = M1 (Homo sapiens, UniProt P11229); assay: biochemical; conditions: read-out: % Inhibition of Binding at 10 μM D-578
PBR = PBR (Rattus norvegicus, UniProt P16257); assay: NIMH PDSP receptor binding assay; conditions: read-out: % Inhibition of Binding at 10 μM D-578
H4 = H4 (Homo sapiens, UniProt Q9H3N8); assay: NIMH PDSP receptor binding assay; conditions: read-out: % Inhibition of Binding at 10 μM D-578
Beta2 = Beta2 (Homo sapiens, UniProt P07550); assay: NIMH PDSP receptor binding assay
Beta2, sequence (P07550 whole entry): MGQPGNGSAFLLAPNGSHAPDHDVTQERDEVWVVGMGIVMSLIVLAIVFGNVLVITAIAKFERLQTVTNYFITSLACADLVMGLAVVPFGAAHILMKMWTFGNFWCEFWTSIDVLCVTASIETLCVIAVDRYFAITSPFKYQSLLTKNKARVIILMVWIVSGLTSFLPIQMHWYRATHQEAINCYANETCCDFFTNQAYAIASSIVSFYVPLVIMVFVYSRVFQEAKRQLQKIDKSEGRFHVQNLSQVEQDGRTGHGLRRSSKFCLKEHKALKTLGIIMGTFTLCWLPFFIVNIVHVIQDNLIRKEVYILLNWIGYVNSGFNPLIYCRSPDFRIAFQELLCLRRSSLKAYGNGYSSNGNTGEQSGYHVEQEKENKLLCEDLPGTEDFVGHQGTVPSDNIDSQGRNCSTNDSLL

5HT7 = 5HT7 (Homo sapiens, UniProt P34969); assay: NIMH PDSP receptor binding assay; conditions: read-out: % Inhibition of Binding at 10 μM D-578
5HT3 = 5HT3 (Homo sapiens, UniProt P46098); assay: NIMH PDSP receptor binding assay; conditions: read-out: % Inhibition of Binding at 10 μM D-578
[3] = tested on: immobility in the forced swimming test; assay: Forced swimming test in rats after oral administration; type: in vivo, rat; conditions: for Immobility in the rat forced swimming test compared to vehicle: sub-chronic, 1 h before test, mesylate salt
Method in brief: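 Male Sprague-Dawley rats (200-225 g), naive, used once, were given a Porsolt two-session test. The pretest was a 15 min swim and the test a 5 min swim 24 h later, in a 24.5 × 35.5 cm cylinder with 22 cm water at 24-25 °C. Mesylate salt in 3% β-hydroxypropyl cyclodextrin/saline was given p.o. 15 min after pretest and 1 h before test. Blinded video scoring of immobility; one-way ANOVA.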

M2 = M2 (Homo sapiens, UniProt P08172); assay: biochemical; conditions: read-out: % Inhibition of Binding at 10 μM D-578
D1 = D1 (Homo sapiens, UniProt P21728); assay: NIMH PDSP receptor binding assay; conditions: read-out: % Inhibition of Binding at 10 μM D-578
[4] = read-out: % Inhibition of Binding at 10 μM D-578

hERG channel, sequence (Q12809 whole entry): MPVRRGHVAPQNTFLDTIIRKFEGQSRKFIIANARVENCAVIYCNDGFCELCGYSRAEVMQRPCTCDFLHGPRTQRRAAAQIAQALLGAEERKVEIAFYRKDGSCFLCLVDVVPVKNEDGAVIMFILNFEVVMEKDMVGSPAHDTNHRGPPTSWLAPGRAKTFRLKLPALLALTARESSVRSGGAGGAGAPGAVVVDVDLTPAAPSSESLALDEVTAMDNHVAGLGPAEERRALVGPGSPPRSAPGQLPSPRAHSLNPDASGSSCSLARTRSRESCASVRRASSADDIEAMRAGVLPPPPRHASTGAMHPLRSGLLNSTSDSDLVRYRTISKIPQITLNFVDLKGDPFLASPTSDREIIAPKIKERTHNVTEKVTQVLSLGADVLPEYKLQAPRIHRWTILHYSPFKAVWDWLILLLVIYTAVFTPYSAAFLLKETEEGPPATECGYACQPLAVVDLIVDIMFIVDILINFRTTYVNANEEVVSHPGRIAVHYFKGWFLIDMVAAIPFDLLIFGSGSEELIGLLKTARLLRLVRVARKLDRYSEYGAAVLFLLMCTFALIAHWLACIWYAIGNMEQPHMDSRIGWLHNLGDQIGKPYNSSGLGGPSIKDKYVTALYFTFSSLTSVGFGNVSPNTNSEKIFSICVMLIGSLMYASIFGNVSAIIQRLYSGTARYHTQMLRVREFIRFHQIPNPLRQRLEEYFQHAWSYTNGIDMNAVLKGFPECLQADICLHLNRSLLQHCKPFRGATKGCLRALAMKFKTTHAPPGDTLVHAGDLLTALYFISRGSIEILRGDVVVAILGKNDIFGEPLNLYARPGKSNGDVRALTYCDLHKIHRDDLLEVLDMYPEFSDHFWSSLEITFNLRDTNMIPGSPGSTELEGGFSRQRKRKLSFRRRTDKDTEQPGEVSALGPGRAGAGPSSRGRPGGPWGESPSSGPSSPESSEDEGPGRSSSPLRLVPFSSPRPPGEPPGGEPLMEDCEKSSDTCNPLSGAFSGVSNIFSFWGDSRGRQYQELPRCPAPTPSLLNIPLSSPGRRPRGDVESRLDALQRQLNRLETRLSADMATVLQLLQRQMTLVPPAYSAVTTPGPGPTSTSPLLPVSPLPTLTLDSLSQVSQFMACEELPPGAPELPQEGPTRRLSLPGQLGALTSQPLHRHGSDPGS

For `COc1cc(N)c(Cl)cc1C(=O)NC1CCN(CCCOc2ccc(F)cc2)CC1OC` (stereo not shown) [Cisapride, reference compound], the “Hill Slope” value (hERG channel; human) was 1.01 ± 0.07.
`Nc1nc2ccc(CN[C@@H]3CO[C@H](C(c4ccc(F)cc4)c4ccc(F)cc4)C[C@H]3O)cc2s1` [D-578, (2S,4R,5R)-5-(((2-aminobenzo[d]thiazol-6-yl)methyl)amino)-2-(bis(4-fluorophenyl)methyl)tetrahydro-2H-pyran-4-ol] gave an inhibition at 10 µM (5HT5a) of 35.2%, an inhibition at 10 µM (V1B) of 7.8% and an inhibition at 10 µM (Alpha2A) of 22.6%. The Ki (cloned human DAT) was 29.6 ± 6.95 nM, the inhibition at 10 µM (D5) was 37.4% and the Ki (M5) was > 10000 nM. The inhibition at 10 µM (M5; [4]) was 84.4%, the inhibition at 10 µM (5HT6) was 12.8% and the inhibition at 10 µM (Alpha1B) was 38.3%. It also gave an inhibition at 10 µM (Alpha2B) of 6.3%, a Ki (5HT2b) of 425 nM and an inhibition at 10 µM (5HT2b; [4]) of 80.3%. For the same compound, the Ki (cloned human NET) was 6.1 ± 1.14 nM, the “Times more potent at NET compared to DAT and SERT” value (cloned human NET; cloned human transporters) was 3-4 times and the Ki (Beta3) was 2700 nM. The inhibition at 10 µM (Beta3; [4]) was 59.8%, the Ki (cloned human SERT) was 20.6 ± 3.8 nM and the Ki (D3) was 2610 nM. The inhibition at 10 µM (D3; [4]) was 56.4%, the Ki (5HT2c) was 73 nM and the inhibition at 10 µM (5HT2c; [4]) was 96.3%. The Ki (5HT1d) was 702 nM, the inhibition at 10 µM (5HT1d; [4]) was 72% and the inhibition at 10 µM (D4) was 20.9%. For the same compound, the “Locomotor activity, distance travelled vs vehicle” value (locomotor activity) was “not significantly different from vehicle”, the inhibition at 10 µM (H1) was 11% and the Ki (Alpha2C) was 2010 nM. The inhibition at 10 µM (Alpha2C; [4]) was 72%, the inhibition at 10 µM (V1A) was 44.6% and the inhibition at 10 µM (Beta1) was 45.6%. For the same compound, the Ki (H2) was 42 nM, the inhibition at 10 µM (H2; [4]) was 94.1% and the Ki (Oxytocin) was > 10000 nM. The inhibition at 10 µM (Oxytocin; [4]) was 53.1%, the inhibition at 10 µM (5HT1a) was 19.9% and the inhibition at 10 µM (H3) was 19.6%. For the same compound, the “Oral absorption and brain penetration” value [1] was “gets absorbed orally and penetrates into the brain well”, the Ki (5HT2a) was 1640 nM and the inhibition at 10 µM (5HT2a; [4]) was 62.5%. The inhibition at 10 µM (mGlur5) was 52.8%, the Ki (κ-opioid) was 1390 nM and the inhibition at 10 µM (κ-opioid; [4]) was 68.9%. For the same compound, the inhibition at 10 µM (δ-opioid) was 24.1%, the inhibition at 10 µM (V2) was 21% and the “Freezing behavior during the extinction retention session (SPS-induced deficit)” value [2] was “froze significantly less”. The “Freezing behavior during the extinction session (SPS-induced deficit)” value [2] was “froze less”, the “Shock reactivity during acquisition compared to the control group” value [2] was “no effect” and the “% Inhibition of Binding at 10 μM D-578” value (GABA A) was 2.3%. The inhibition at 10 µM (5HT1b) was 13.6%, the inhibition at 10 µM (M3) was 7.5% and the inhibition at 10 µM (Alpha1D) was 24.7%. It also gave a Ki (DAT) of 16.2 ± 2 nM, a Ki (D2) of 773 nM and an inhibition at 10 µM (D2; [4]) of 62.3%. For the same compound, the inhibition at 10 µM (Alpha1A) was 18.6%, the inhibition at 10 µM (μ-Opioid) was 11.7% and the Ki (SERT) was 16.2 ± 1.5 nM. For the same compound, the Ki (M4) was > 10000 nM, the inhibition at 10 µM (M4; [4]) was 55% and the “% Inhibition of Binding at 10 μM D-578” value (BZP Rat Brain Site) was 28.8%. For the same compound, the inhibition at 10 µM (M1) was 97.2%, the inhibition at 10 µM (PBR) was 10.6% and the “Inhibition of the hERG channel (in words)” value (hERG channel; Thallium flux assay) was “almost no inhibition”. For the same compound, the “Hill Slope” value (hERG channel; Tl+ flux assay, inhibition of hERG channel) was 1.471 ± 0.23, the inhibition at 10 µM (H4) was 2.4% and the Ki (Beta2) was > 10000 nM. For the same compound, the inhibition at 10 µM (Beta2; [4]) was 59.4%, the inhibition at 10 µM (5HT7) was 28.9% and the inhibition at 10 µM (5HT3) was 8.5%. For the same compound, the “Immobility in the rat forced swimming test compared to vehicle” value (shortened to “Immobility … compared to vehicle”) ([3]; 10 mg/kg p.o.) was “significantly reduced”, the “Immobility … compared to vehicle” value ([3]; 15 mg/kg p.o.) was “significantly reduced” and the “Reduction of immobility compared to control” value ([3]; 25 mg/kg PO, forced swimming test in rats) was “greater than 90%”. For the same compound, the “Immobility … compared to vehicle” value ([3]; 25 mg/kg p.o.) was “marked reduction of immobility”, the inhibition at 10 µM (M2) was 20.9% and the inhibition at 10 µM (D1) was 11%.
In the case of `Fc1ccc([C@@H]2CCNC[C@H]2COc2ccc3c(c2)OCO3)cc1` [paroxetine, reference compound], the “Freezing behavior during the extinction retention session (SPS-induced deficit)” value [2] is reported as “did not reverse”, the “Freezing behavior during the extinction session (SPS-induced deficit)” value [2] is reported as “did not reverse” and the “Shock reactivity during acquisition compared to the control group” value [2] is reported as “no effect”.
